Source: article PMC2213299 (The Journal of Experimental Medicine, 2004)
Where no end group is shown, it is not given here. The star is where a group is joined. αGalNAc = CC(=O)N[C@@H]1[C@@H](O)[C@@H](O)[C@@H](CO)O[C@@H]1*

molecular target: K^b molecules (MHC class I H-2K^b) purified from EL-4 cells (mouse (endogenous in EL-4)); experiment: radioligand binding

GGGGFGGL was tested. Which IC50 did it give?
The IC50 was 53000 nM.

Which IC50 does the source give for SSSSFSSL here?
The IC50 was 509 nM.

How did the IC50 turn out when AIIASFAAL (βGal-[1→3]-α-GalNAc-O-serine (TF antigen) at position 5) [AIIA(βGal-[1→3]-α-GalNAc-O-ser)FAAL] was run?
Its IC50 is 4 nM.

With AAAAFAAL as the molecule, how does the IC50 read?
The IC50 was 75 nM.

For AIIAS(αGalNAc)FAAL [AIIA(GalNac-O-ser)FAAL], which IC50 is on record?
Its IC50 is 4 nM.

Which IC50 does the source give for AIIASFAAL here?
Its IC50 is 4 nM.

Which IC50 does the source give for AIIAAFAAL here?
The IC50 was 10 nM.

molecular target: K^b molecules (Mus musculus, UniProt P01901); experiment: not given; format: binding, murine
In short: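 Kb was affinity-purified from filtered Nonidet P-40 lysates of EL-4 cells. 5–10 nM Kb was incubated with a 125I-labelled known Kb-binding peptide plus test compound for 48 h in PBS with 0.05% Nonidet P-40 and protease inhibitors. Bound and free peptide were separated by gel filtration on TSK columns. IC50 is the amount inhibiting 50% of radioligand binding.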

Which IC50 does the source give for AAAAAFAAL [AAAAAFAAL] here?
Its IC50 is 610 nM.

AAAAFAAL [AAAAFAAL] was tested. Which IC50 did it give?
The IC50 was 75 nM.

AAIAAFAAL [AAIAAFAAL] was tested. Which IC50 did it give?
Its IC50 is 90 nM.

How did the IC50 turn out when AIAAAFAAL [AIAAAFAAL] was run?
Its IC50 is 240 nM.

How did the IC50 turn out when AIIAAFAAL [AIIAAFAAL] was run?
The IC50 was 10 nM.

With GGGGFGGL [GGGGFGGL] as the molecule, how does the IC50 read?
The IC50 was 53000 nM.

SSSSFSSL [SSSSFSSL] was tested. Which IC50 did it give?
Its IC50 is 509 nM.
